# Legend:
# Format in all cases: functional
# Enterococcus faecium [1] = assay: Ratio of compound MIC to ciprofloxacin MIC for Enterococcus faecium 10-9
# Streptococcus pneumoniae [2] = assay: Ratio of compound MIC to ciprofloxacin MIC for Streptococcus pneumoniae 10-1
# Escherichia coli [3] = assay: Antibacterial activity against extended spectrum beta-lactamases producing Escherichia coli 10-4 after 18 to 24 hrs by NCCLS method
# Summary of the method: (§1)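 Standard NCCLS (M100-S11) MIC testing against Gram-positive and Gram-negative strains. Plates were incubated at 35 °C for 18–24 h. The MIC was read as the lowest concentration giving complete inhibition of visible bacterial growth.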
# Escherichia coli [4] = assay: Antibacterial activity against Escherichia coli 10-1 after 18 to 24 hrs by NCCLS method; summary of the method: as §1
# Enterococcus faecalis [5] = assay: Antibacterial activity against Enterococcus faecalis 10-5 after 18 to 24 hrs by NCCLS method; summary of the method: as §1
# Pseudomonas aeruginosa [6] = assay: Antibacterial activity against Pseudomonas aeruginosa 10-15 after 18 to 24 hrs by NCCLS method; summary of the method: as §1
# Staphylococcus aureus [7] = assay: Antibacterial activity against methicillin-resistant Staphylococcus aureus 10-15 after 18 to 24 hrs by NCCLS method
# Summary of the method: (§2)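 Incubated at 35 °C for 18–24 h under NCCLS (M100-S11) standards. MIC was read as the lowest concentration giving complete inhibition of visible bacterial growth.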
# Staphylococcus aureus [8] = assay: Antibacterial activity against methicillin-resistant Staphylococcus aureus 10-11 after 18 to 24 hrs by NCCLS method; summary of the method: as §2
# Enterococcus faecalis [9] = assay: Antibacterial activity against Enterococcus faecalis 10-7 after 18 to 24 hrs by NCCLS method; summary of the method: as §1
# [10] = test system: Mycobacterium tuberculosis; assay: Antimycobacterial activity against Mycobacterium tuberculosis H37Rv ATCC 27294 by microplate alamar blue assay
# Summary of the method: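 Microplate Alamar Blue fluorescence assay on strain H37Rv ATCC 27294. MIC was the lowest concentration cutting fluorescence by ≥90% against the mean of replicate bacterium-only controls.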
# Enterococcus faecium [11] = assay: Antibacterial activity against Enterococcus faecium 10-9 after 18 to 24 hrs by NCCLS method; summary of the method: as §1
# Staphylococcus aureus [12] = assay: Antibacterial activity against methicillin-resistant Staphylococcus aureus 10-13 after 18 to 24 hrs by NCCLS method; summary of the method: as §2
# Escherichia coli [13] = assay: Antibacterial activity against Escherichia coli ATCC 25922 after 18 to 24 hrs by NCCLS method; summary of the method: as §1
# Enterococcus faecalis [14] = assay: Ratio of compound MIC to ciprofloxacin MIC for Enterococcus faecalis 10-6
# Pseudomonas aeruginosa [15] = assay: Antibacterial activity against Pseudomonas aeruginosa 10-18 after 18 to 24 hrs by NCCLS method; summary of the method: as §1
# Staphylococcus aureus [16] = assay: Antibacterial activity against methicillin-sensitive Staphylococcus aureus 10-14 after 18 to 24 hrs by NCCLS method; summary of the method: as §1
# [17] = test system: Staphylococcus epidermidis; assay: Antibacterial activity against methicillin-resistant Staphylococcus epidermidis 10-10 after 18 to 24 hrs by NCCLS method; summary of the method: as §2
# Escherichia coli [18] = assay: Antibacterial activity against Escherichia coli 10-3 after 18 to 24 hrs by NCCLS method; summary of the method: as §1
# Staphylococcus aureus [19] = assay: Ratio of compound MIC to ciprofloxacin MIC for Staphylococcus aureus ATCC 2592
# Staphylococcus aureus [20] = assay: Ratio of compound MIC to ciprofloxacin MIC for methicillin-sensitive Staphylococcus aureus 10-13
# Enterococcus faecium [21] = assay: Ratio of compound MIC to ciprofloxacin MIC for Enterococcus faecium 10-6
# Escherichia coli [22] = assay: Antibacterial activity against extended spectrum beta-lactamases producing Escherichia coli 10-3 after 18 to 24 hrs by NCCLS method; summary of the method: as §1
# Pseudomonas aeruginosa [23] = assay: Antibacterial activity against Pseudomonas aeruginosa 10-9 after 18 to 24 hrs by NCCLS method; summary of the method: as §1
# Enterococcus faecalis [24] = assay: Antibacterial activity against Enterococcus faecalis 10-6 after 18 to 24 hrs by NCCLS method; summary of the method: as §1
# Staphylococcus aureus [25] = assay: Antibacterial activity against Staphylococcus aureus ATCC 2592 after 18 to 24 hrs by NCCLS method; summary of the method: as §1
# Klebsiella pneumoniae [26] = assay: Antibacterial activity against extended spectrum beta-lactamases producing Klebsiella pneumoniae 10-3 after 18 to 24 hrs by NCCLS method; summary of the method: as §1
# Escherichia coli [27] = assay: Antibacterial activity against extended spectrum beta-lactamases producing Escherichia coli 10-2 after 18 to 24 hrs by NCCLS method; summary of the method: as §1
# Klebsiella pneumoniae [28] = assay: Antibacterial activity against extended spectrum beta-lactamases producing Klebsiella pneumoniae 10-2 after 18 to 24 hrs by NCCLS method; summary of the method: as §1
# Klebsiella pneumoniae [29] = assay: Antibacterial activity against extended spectrum beta-lactamases producing Klebsiella pneumoniae 10-1 after 18 to 24 hrs by NCCLS method; summary of the method: as §1
# Enterococcus faecalis [30] = assay: Ratio of compound MIC to ciprofloxacin MIC for Enterococcus faecalis 10-5
# Enterococcus faecium [31] = assay: Antibacterial activity against Enterococcus faecium 10-6 after 18 to 24 hrs by NCCLS method; summary of the method: as §1
# Klebsiella pneumoniae [32] = assay: Antibacterial activity against Klebsiella pneumoniae 10-4 after 18 to 24 hrs by NCCLS method; summary of the method: as §1
# [33] = test system: Staphylococcus epidermidis; assay: Antibacterial activity against methicillin-sensitive Staphylococcus epidermidis 10-11 after 18 to 24 hrs by NCCLS method; summary of the method: as §1
# Staphylococcus aureus [34] = assay: Antibacterial activity against methicillin-sensitive Staphylococcus aureus 10-11 after 18 to 24 hrs by NCCLS method; summary of the method: as §1
# [35] = test system: Staphylococcus epidermidis; assay: Antibacterial activity against methicillin-resistant Staphylococcus epidermidis 10-13 after 18 to 24 hrs by NCCLS method; summary of the method: as §2
# Streptococcus pneumoniae [36] = assay: Antibacterial activity against Streptococcus pneumoniae 10-1 after 18 to 24 hrs by NCCLS method; summary of the method: as §1
# Klebsiella pneumoniae [37] = assay: Antibacterial activity against Klebsiella pneumoniae 10-2 after 18 to 24 hrs by NCCLS method; summary of the method: as §1
# Klebsiella pneumoniae [38] = assay: Antibacterial activity against Klebsiella pneumoniae 10-3 after 18 to 24 hrs by NCCLS method; summary of the method: as §1
# Staphylococcus aureus [39] = assay: Ratio of compound MIC to ciprofloxacin MIC for methicillin-sensitive Staphylococcus aureus 10-14
# [40] = test system: Staphylococcus epidermidis; assay: Ratio of compound MIC to ciprofloxacin MIC for methicillin-sensitive Staphylococcus epidermidis 10-11
# Pseudomonas aeruginosa [41] = assay: Antibacterial activity against Pseudomonas aeruginosa 10-12 after 18 to 24 hrs by NCCLS method; summary of the method: as §1
# [42] = test system: Staphylococcus epidermidis; assay: Ratio of compound MIC to ciprofloxacin MIC for methicillin-sensitive Staphylococcus epidermidis 10-15
# Staphylococcus aureus [43] = assay: Antibacterial activity against methicillin-sensitive Staphylococcus aureus 10-13 after 18 to 24 hrs by NCCLS method; summary of the method: as §1
# Enterococcus faecalis [44] = assay: Ratio of compound MIC to ciprofloxacin MIC for Enterococcus faecalis 10-7
# Streptococcus pneumoniae [45] = assay: Antibacterial activity against Streptococcus pneumoniae 10-6 after 18 to 24 hrs by NCCLS method; summary of the method: as §1
# Escherichia coli [46] = assay: Antibacterial activity against Escherichia coli 10-2 after 18 to 24 hrs by NCCLS method; summary of the method: as §1
# Staphylococcus aureus [47] = assay: Ratio of compound MIC to ciprofloxacin MIC for methicillin-sensitive Staphylococcus aureus 10-11
# Streptococcus pneumoniae [48] = assay: Ratio of compound MIC to ciprofloxacin MIC for Streptococcus pneumoniae 10-6
# Pseudomonas aeruginosa [49] = assay: Antibacterial activity against Pseudomonas aeruginosa 10-5 after 18 to 24 hrs by NCCLS method; summary of the method: as §1
# Pseudomonas aeruginosa [50] = assay: Antibacterial activity against Pseudomonas aeruginosa 10-20 after 18 to 24 hrs by NCCLS method; summary of the method: as §1
# [51] = test system: Staphylococcus epidermidis; assay: Antibacterial activity against methicillin-sensitive Staphylococcus epidermidis 10-15 after 18 to 24 hrs by NCCLS method; summary of the method: as §2
smiles,measurement,setting,value
COc1ccc(CN2CCN(c3cc4c(cc3F)c(=O)c(C(=O)O)cn4C3CC3)CC2)cc1,Ratio,Enterococcus faecium [1],2
same,Ratio,Streptococcus pneumoniae [2],2
same,MIC,Escherichia coli [3],8 µg/mL
same,MIC,Escherichia coli [4],> 128 µg/mL
same,MIC,Enterococcus faecalis [5],4 µg/mL
same,MIC,Pseudomonas aeruginosa [6],2 µg/mL
same,MIC,Staphylococcus aureus [7],4 µg/mL
same,MIC,Staphylococcus aureus [8],16 µg/mL
same,MIC,Enterococcus faecalis [9],8 µg/mL
same,MIC,[10],1 µg/mL
same,MIC,Enterococcus faecium [11],16 µg/mL
same,MIC,Staphylococcus aureus [12],16 µg/mL
same,MIC,Escherichia coli [13],0.125 µg/mL
same,Ratio,Enterococcus faecalis [14],2
same,MIC,Pseudomonas aeruginosa [15],4 µg/mL
same,MIC,Staphylococcus aureus [16],0.25 µg/mL
same,MIC,[17],8 µg/mL
same,MIC,Escherichia coli [18],8 µg/mL
same,Ratio,Staphylococcus aureus [19],2
same,Ratio,Staphylococcus aureus [20],2
same,Ratio,Enterococcus faecium [21],2
same,MIC,Escherichia coli [22],> 128 µg/mL
same,MIC,Pseudomonas aeruginosa [23],4 µg/mL
same,MIC,Enterococcus faecalis [24],32 µg/mL
same,MIC,Staphylococcus aureus [25],0.06 µg/mL
same,MIC,Klebsiella pneumoniae [26],> 128 µg/mL
same,MIC,Escherichia coli [27],> 128 µg/mL
same,MIC,Klebsiella pneumoniae [28],> 128 µg/mL
same,MIC,Klebsiella pneumoniae [29],> 128 µg/mL
same,Ratio,Enterococcus faecalis [30],2
same,MIC,Enterococcus faecium [31],1 µg/mL
same,MIC,Klebsiella pneumoniae [32],> 128 µg/mL
same,MIC,[33],0.5 µg/mL
same,MIC,Staphylococcus aureus [34],0.125 µg/mL
same,MIC,[35],8 µg/mL
same,MIC,Streptococcus pneumoniae [36],1 µg/mL
same,MIC,Klebsiella pneumoniae [37],> 128 µg/mL
same,MIC,Klebsiella pneumoniae [38],4 µg/mL
same,Ratio,Staphylococcus aureus [39],2
same,Ratio,[40],2
same,MIC,Pseudomonas aeruginosa [41],2 µg/mL
same,Ratio,[42],2
same,MIC,Staphylococcus aureus [43],0.25 µg/mL
same,Ratio,Enterococcus faecalis [44],2
same,MIC,Streptococcus pneumoniae [45],16 µg/mL
same,MIC,Escherichia coli [46],8 µg/mL
same,Ratio,Staphylococcus aureus [47],2
same,Ratio,Streptococcus pneumoniae [48],2
same,MIC,Pseudomonas aeruginosa [49],4 µg/mL
same,MIC,Pseudomonas aeruginosa [50],4 µg/mL
same,MIC,[51],8 µg/mL
COc1cc(CN2CCN(c3cc4c(cc3F)c(=O)c(C(=O)O)cn4C3CC3)CC2)c([N+](=O)[O-])cc1OC,MIC,Escherichia coli [3],> 128 µg/mL
same,MIC,Escherichia coli [4],> 128 µg/mL
same,MIC,Enterococcus faecalis [5],16 µg/mL
same,MIC,Pseudomonas aeruginosa [6],8 µg/mL
same,MIC,Staphylococcus aureus [7],16 µg/mL
same,MIC,Staphylococcus aureus [8],64 µg/mL
same,MIC,Enterococcus faecalis [9],16 µg/mL
same,MIC,[10],> 32 µg/mL
same,MIC,Enterococcus faecium [11],64 µg/mL
same,MIC,Staphylococcus aureus [12],64 µg/mL
same,MIC,Escherichia coli [13],2 µg/mL
same,MIC,Pseudomonas aeruginosa [15],8 µg/mL
same,MIC,Staphylococcus aureus [16],1 µg/mL
same,MIC,[17],16 µg/mL
same,MIC,Escherichia coli [18],8 µg/mL
same,MIC,Escherichia coli [22],> 128 µg/mL
same,MIC,Pseudomonas aeruginosa [23],8 µg/mL
same,MIC,Enterococcus faecalis [24],128 µg/mL
same,MIC,Staphylococcus aureus [25],1 µg/mL
same,MIC,Klebsiella pneumoniae [26],> 128 µg/mL
same,MIC,Escherichia coli [27],> 128 µg/mL
same,MIC,Klebsiella pneumoniae [28],> 128 µg/mL
same,MIC,Klebsiella pneumoniae [29],> 128 µg/mL
same,MIC,Enterococcus faecium [31],8 µg/mL
same,MIC,Klebsiella pneumoniae [32],> 128 µg/mL
same,MIC,[33],2 µg/mL
same,MIC,Staphylococcus aureus [34],1 µg/mL
same,MIC,[35],16 µg/mL
same,MIC,Streptococcus pneumoniae [36],8 µg/mL
same,MIC,Klebsiella pneumoniae [37],> 128 µg/mL
same,MIC,Klebsiella pneumoniae [38],8 µg/mL
same,MIC,Pseudomonas aeruginosa [41],16 µg/mL
same,MIC,Staphylococcus aureus [43],2 µg/mL
same,MIC,Streptococcus pneumoniae [45],128 µg/mL
same,MIC,Escherichia coli [46],8 µg/mL
same,MIC,Pseudomonas aeruginosa [49],8 µg/mL
same,MIC,Pseudomonas aeruginosa [50],4 µg/mL
same,MIC,[51],16 µg/mL
